In article PMC11583631 (RSC Advances, 2024) one finds Percentage inhibition, IC50 and type of inhibition data, which are given here for eleven compounds.

One may read the IC50 as the concentration that gives 50% inhibition.

Read-outs that look alike come from different tables or passages of the source.

In test [1] the test system is bacterial tyrosinase enzyme. In words: in vitro bacterial tyrosinase inhibition assay. As to conditions: L-tyrosine substrate; for Percentage inhibition: 37 °C, absorbance 475 nm; for IC50: by extrapolation of the graph. The class given is biochemical.
The subject of test [2] is tyrosinase enzyme. In words: kinetic studies. The class given is biochemical, bacterial. As to conditions: Lineweaver–Burk and Dixon plots, tyrosine 0.1–1 mM. The method, boiled down: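 Isolated bacterial tyrosinase; pre-incubation and measurement timing as in the main inhibition assay. Lineweaver–Burk: 1/V vs 1/[S]. Ki (EI) and Ki′ (ESI) from secondary plots of slope and intercept vs inhibitor concentration. Dixon plot (1/V vs inhibitor concentration) confirmed inhibition type.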

Test [3] deals with bacterial tyrosinase enzyme. The settings on record: standard inhibitors; ref [50]; cited from earlier work.

In test [1], `CCCCc1ccc(NC(=O)CSc2nnc(-c3cc4c(ccc5ccccc54)o3)n2-c2ccccc2)cc1` [20a, N-(4-butylphenyl)-2-((5-(naphtho[2,1-b]furan-2-yl)-4-phenyl-4H-1,2,4-triazol-3-yl)thio)acetamide] gave a Percentage inhibition of 22.84 ± 0.05.

In test [1], `Cc1ccc(C)c(NC(=O)CSc2nnc(-c3cc4c(ccc5ccccc54)o3)n2-c2ccccc2)c1` [20b, N-(2,5-dimethylphenyl)-2-((5-(naphtho[2,1-b]furan-2-yl)-4-phenyl-4H-1,2,4-triazol-3-yl)thio)acetamide] yielded a Percentage inhibition of 31.40 ± 0.25.

In the case of `CCNC(=O)CSc1nnc(-c2cc3c(ccc4ccccc43)o2)n1-c1ccccc1` [20c, N-ethyl-2-((5-(naphtho[2,1-b]furan-2-yl)-4-phenyl-4H-1,2,4-triazol-3-yl)thio)acetamide], the Percentage inhibition in test [1] was 22.62 ± 0.30.

`COc1ccc(OC)c(NC(=O)CSc2nnc(-c3cc4c(ccc5ccccc54)o3)n2-c2ccccc2)c1` [20d, N-(2,5-dimethoxyphenyl)-2-((5-(naphtho[2,1-b]furan-2-yl)-4-phenyl-4H-1,2,4-triazol-3-yl)thio)acetamide]: the Percentage inhibition in test [1] was 22.77 ± 0.17.

On to `O=C(CSc1nnc(-c2cc3c(ccc4ccccc43)o2)n1-c1ccccc1)Nc1ccccc1Cl` [20f, N-(2-chlorophenyl)-2-((5-(naphtho[2,1-b]furan-2-yl)-4-phenyl-4H-1,2,4-triazol-3-yl)thio)acetamide], for which, in test [1], the Percentage inhibition worked out at 32.34 ± 0.07 and the IC50 is 0.51 ± 0.12 µM. Besides, the type of inhibition result in test [2] is “non-competitively”.

Turning to `COc1ccccc1NC(=O)CSc1nnc(-c2cc3c(ccc4ccccc43)o2)n1-c1ccccc1` [20g, N-(2-methoxyphenyl)-2-((5-(naphtho[2,1-b]furan-2-yl)-4-phenyl-4H-1,2,4-triazol-3-yl)thio)acetamide], in test [1], the Percentage inhibition is 5.40 ± 0.05 and the half-inhibitory concentration (IC50) was 12.9 ± 0.15 µM.

Regarding `O=C(CSc1nnc(-c2cc3c(ccc4ccccc43)o2)n1-c1ccccc1)Nc1ccc(F)cc1` [20h, N-(4-fluorophenyl)-2-((5-(naphtho[2,1-b]furan-2-yl)-4-phenyl-4H-1,2,4-triazol-3-yl)thio)acetamide], in test [1], the Percentage inhibition is on record as 13.92 ± 0.11 and the concentration for half-maximal inhibition (IC50) was 9.36 ± 0.06 µM.

On to `O=C(CSc1nnc(-c2cc3c(ccc4ccccc43)o2)n1-c1ccccc1)N1CCOCC1` [20i, 1-Morpholino-2-((5-(naphtho[2,1-b]furan-2-yl)-4-phenyl-4H-1,2,4-triazol-3-yl)thio)ethanone], for which, in test [1], the Percentage inhibition was determined as 30.55 ± 0.1 and the IC50 was 1.99 ± 0.07 µM.

For `CCN(CC)C(=O)CSc1nnc(-c2cc3c(ccc4ccccc43)o2)n1-c1ccccc1` [20j, N,N-diethyl-2-((5-(naphtho[2,1-b]furan-2-yl)-4-phenyl-4H-1,2,4-triazol-3-yl)thio)acetamide], in test [1], the Percentage inhibition was 2.61 ± 0.50 and the IC50 is 23.03 ± 0.18 µM.

In turn, `O=C1O[C@H]([C@@H](O)CO)C(O)=C1O` [Ascorbic acid, reference compound] returned a Percentage inhibition in test [1] of 58.66 ± 1.00. For the same compound, the IC50 in test [3] is 11.5 ± 1 µM.

For the compound `O=c1cc(CO)occ1O` [Kojic acid, reference compound], the Percentage inhibition in test [1] amounted to 6.80 ± 0.58. The concentration for half-maximal inhibition (IC50) in test [3] is 30.3 ± 0.75 µM.
